Measured values reported in ChEMBL document CHEMBL5712886, “Discovery and Characterization of GSK2801, a Selective Chemical Probe for the Bromodomains BAZ2A and BAZ2B” (J Med Chem, 2016).
Activity calls are given as the source filed them. The calls are words filed in the database; no cut-off is given here.

Columns and labels:
[1] = molecular target: Bromodomain testis-specific protein (Homo sapiens) (UniProt Q58F21); experiment: Binding affinity to biotinylated BRDT bromodomain-2 (unknown origin) expressed in Escherichia coli at 0.2 to 1 uM by Biolayer Interferometric analysis; details: dose 0.2-1 µM
Method in brief: (§1)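 Bromodomains carrying a BirA biotin ligase targeting sequence, coexpressed with BirA in bacteria to give homogeneous in vivo biotin labelling, checked by mass spectrometry. Biotinylated proteins probed by biolayer interferometry with compound at two concentrations, 0.2 and 1.0 μM.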

[2] = molecular target: PH-interacting protein (Homo sapiens) (UniProt Q8WWQ0); experiment: Binding affinity to biotinylated PHIP (unknown origin) expressed in Escherichia coli at 0.2 to 1 uM by Biolayer Interferometric analysis; details: dose 0.2-1 µM; method in brief: as §1
[3] = molecular target: Protein polybromo-1 (Homo sapiens) (UniProt Q86U86); experiment: Binding affinity to biotinylated PB1 bromodomain-6 (unknown origin) expressed in Escherichia coli at 0.2 to 1 uM by Biolayer Interferometric analysis; details: dose 0.2-1 µM; method in brief: as §1
Chain of Protein polybromo-1 (Homo sapiens) (Q86U86 whole entry): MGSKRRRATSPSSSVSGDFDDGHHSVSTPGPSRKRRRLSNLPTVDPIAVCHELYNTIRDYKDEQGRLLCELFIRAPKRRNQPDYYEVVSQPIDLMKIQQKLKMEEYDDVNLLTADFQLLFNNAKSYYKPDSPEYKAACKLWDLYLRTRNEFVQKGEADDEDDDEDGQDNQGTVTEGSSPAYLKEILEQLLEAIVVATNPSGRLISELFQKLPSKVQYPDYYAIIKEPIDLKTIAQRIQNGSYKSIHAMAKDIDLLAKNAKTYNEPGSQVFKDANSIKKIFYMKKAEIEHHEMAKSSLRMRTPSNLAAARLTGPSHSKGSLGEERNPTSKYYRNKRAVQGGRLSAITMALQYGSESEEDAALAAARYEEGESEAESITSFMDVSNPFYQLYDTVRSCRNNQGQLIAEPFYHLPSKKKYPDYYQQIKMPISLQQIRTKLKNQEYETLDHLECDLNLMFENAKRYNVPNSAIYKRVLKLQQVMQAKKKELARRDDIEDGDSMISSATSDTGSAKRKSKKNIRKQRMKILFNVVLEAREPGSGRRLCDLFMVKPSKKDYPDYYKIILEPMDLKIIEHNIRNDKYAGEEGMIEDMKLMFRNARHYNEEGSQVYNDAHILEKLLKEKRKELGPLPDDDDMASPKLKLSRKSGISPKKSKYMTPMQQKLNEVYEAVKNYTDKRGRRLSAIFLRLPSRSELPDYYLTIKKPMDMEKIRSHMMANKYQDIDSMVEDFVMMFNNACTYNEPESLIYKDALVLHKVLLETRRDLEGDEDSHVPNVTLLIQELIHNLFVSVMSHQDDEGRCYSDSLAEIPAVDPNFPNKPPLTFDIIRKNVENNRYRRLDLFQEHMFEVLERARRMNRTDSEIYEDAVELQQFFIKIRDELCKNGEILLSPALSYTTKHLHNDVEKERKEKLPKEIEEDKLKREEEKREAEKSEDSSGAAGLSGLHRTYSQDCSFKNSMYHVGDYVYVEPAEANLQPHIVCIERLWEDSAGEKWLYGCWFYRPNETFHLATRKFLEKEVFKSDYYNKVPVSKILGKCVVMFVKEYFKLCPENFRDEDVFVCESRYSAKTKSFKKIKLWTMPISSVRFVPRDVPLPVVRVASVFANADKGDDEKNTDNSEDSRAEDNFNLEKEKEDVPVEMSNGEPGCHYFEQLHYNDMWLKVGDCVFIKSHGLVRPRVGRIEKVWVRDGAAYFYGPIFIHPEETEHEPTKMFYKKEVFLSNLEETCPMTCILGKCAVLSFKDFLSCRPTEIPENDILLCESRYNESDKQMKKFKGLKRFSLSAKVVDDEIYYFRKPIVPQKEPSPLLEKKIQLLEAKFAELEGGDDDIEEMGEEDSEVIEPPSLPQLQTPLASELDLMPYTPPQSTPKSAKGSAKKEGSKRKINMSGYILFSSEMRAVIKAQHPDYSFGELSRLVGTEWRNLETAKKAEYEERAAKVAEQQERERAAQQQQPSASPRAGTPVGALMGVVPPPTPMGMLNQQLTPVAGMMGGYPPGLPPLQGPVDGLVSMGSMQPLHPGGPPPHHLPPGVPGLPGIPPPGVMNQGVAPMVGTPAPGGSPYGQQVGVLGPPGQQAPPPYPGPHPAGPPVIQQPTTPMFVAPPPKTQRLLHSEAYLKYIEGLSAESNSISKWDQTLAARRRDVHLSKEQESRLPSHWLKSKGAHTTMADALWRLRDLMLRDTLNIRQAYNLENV

[4] = molecular target: SWI/SNF-related matrix-associated actin-dependent regulator of chromatin subfamily A member 2 (Homo sapiens, UniProt P51531); experiment: Binding affinity to biotinylated SMARCA2 (unknown origin) expressed in Escherichia coli at 0.2 to 1 uM by Biolayer Interferometric analysis; details: dose 0.2-1 µM; method in brief: as §1
[5] = molecular target: Histone acetyltransferase KAT2B (Homo sapiens) (UniProt Q92831); experiment: Binding affinity to biotinylated PCAF (unknown origin) expressed in Escherichia coli at 0.2 to 1 uM by Biolayer Interferometric analysis; details: dose 0.2-1 µM; method in brief: as §1
[6] = molecular target: Bromodomain-containing protein 2 (Homo sapiens) (UniProt P25440); experiment: Binding affinity to biotinylated BRD2 bromodomain-2 (unknown origin) expressed in Escherichia coli at 0.2 to 1 uM by Biolayer Interferometric analysis; details: dose 0.2-1 µM; method in brief: as §1
Chain of Bromodomain-containing protein 2 (Homo sapiens) (P25440 whole entry, looked up): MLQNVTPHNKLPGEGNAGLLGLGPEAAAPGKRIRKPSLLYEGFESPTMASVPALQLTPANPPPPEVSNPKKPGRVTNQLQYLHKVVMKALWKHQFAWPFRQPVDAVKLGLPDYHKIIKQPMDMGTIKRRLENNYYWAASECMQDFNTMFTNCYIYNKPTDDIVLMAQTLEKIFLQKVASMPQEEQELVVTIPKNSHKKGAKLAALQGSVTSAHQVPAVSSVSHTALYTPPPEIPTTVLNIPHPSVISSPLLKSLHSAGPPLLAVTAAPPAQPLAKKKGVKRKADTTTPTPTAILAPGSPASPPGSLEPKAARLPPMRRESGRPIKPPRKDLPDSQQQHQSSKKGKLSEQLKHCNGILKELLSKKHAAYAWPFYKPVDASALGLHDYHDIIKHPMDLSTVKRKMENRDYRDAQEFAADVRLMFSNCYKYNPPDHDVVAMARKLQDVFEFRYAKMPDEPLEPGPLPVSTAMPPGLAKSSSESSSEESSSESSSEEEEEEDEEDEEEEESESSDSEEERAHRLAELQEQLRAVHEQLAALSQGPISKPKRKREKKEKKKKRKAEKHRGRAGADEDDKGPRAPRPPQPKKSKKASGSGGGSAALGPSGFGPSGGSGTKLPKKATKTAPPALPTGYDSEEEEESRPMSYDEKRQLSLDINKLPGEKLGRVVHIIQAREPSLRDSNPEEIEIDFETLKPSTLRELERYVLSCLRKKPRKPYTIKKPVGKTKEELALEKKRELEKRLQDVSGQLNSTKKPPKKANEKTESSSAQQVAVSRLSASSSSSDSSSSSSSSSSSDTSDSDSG

[7] = molecular target: Bromodomain-containing protein 4 (Homo sapiens) (UniProt O60885); experiment: Binding affinity to biotinylated BRD4 bromodomain-2 (unknown origin) expressed in Escherichia coli at 0.2 to 1 uM by Biolayer Interferometric analysis; details: dose 0.2-1 µM; method in brief: as §1
[8] = molecular target: Bromodomain testis-specific protein (Homo sapiens) (UniProt Q58F21); experiment: Binding affinity to biotinylated BRDT bromodomain-1 (unknown origin) expressed in Escherichia coli at 0.2 to 1 uM by Biolayer Interferometric analysis; details: dose 0.2-1 µM; method in brief: as §1
[9] = molecular target: Bromodomain-containing protein 4 (Homo sapiens) (UniProt O60885); experiment: Binding affinity to biotinylated BRD4 bromodomain-1 (unknown origin) expressed in Escherichia coli at 0.2 to 1 uM by Biolayer Interferometric analysis; details: dose 0.2-1 µM; method in brief: as §1
[10] = molecular target: Histone-lysine N-methyltransferase ASH1L (Homo sapiens) (UniProt Q9NR48); experiment: Binding affinity to biotinylated ASH1L bromodomain (unknown origin) expressed in Escherichia coli at 0.2 to 1 uM by Biolayer Interferometric analysis; details: dose 0.2-1 µM; method in brief: as §1
[11] = molecular target: Nuclear body protein SP140 (Homo sapiens) (UniProt Q13342); experiment: Binding affinity to biotinylated SP140 (unknown origin) expressed in Escherichia coli at 0.2 to 1 uM by Biolayer Interferometric analysis; details: dose 0.2-1 µM; method in brief: as §1
[12] = molecular target: Tyrosine-protein kinase BAZ1B (Homo sapiens) (UniProt Q9UIG0); experiment: Binding affinity to biotinylated BAZ1B (unknown origin) expressed in Escherichia coli at 0.2 to 1 uM by Biolayer Interferometric analysis; details: dose 0.2-1 µM; method in brief: as §1
[13] = molecular target: Bromodomain-containing protein 2 (Homo sapiens) (UniProt P25440); experiment: Binding affinity to biotinylated BRD2 bromodomain-1 (unknown origin) expressed in Escherichia coli at 0.2 to 1 uM by Biolayer Interferometric analysis; details: dose 0.2-1 µM; method in brief: as §1
[14] = molecular target: Transcription intermediary factor 1-alpha (Homo sapiens) (UniProt O15164); experiment: Binding affinity to biotinylated TIF1 bromodomain-1 (unknown origin) expressed in Escherichia coli at 0.2 to 1 uM by Biolayer Interferometric analysis; details: dose 0.2-1 µM; method in brief: as §1
[15] = molecular target: T1, Bromodomain-containing protein 9 (Homo sapiens) (UniProt Q9H8M2); experiment: Binding affinity to biotinylated C-terminal Avi/His-TEV-fused BRD9 (unknown origin) expressed in Escherichia coli by isothermal titration calorimetric analysis
T1 sequence (whole entry): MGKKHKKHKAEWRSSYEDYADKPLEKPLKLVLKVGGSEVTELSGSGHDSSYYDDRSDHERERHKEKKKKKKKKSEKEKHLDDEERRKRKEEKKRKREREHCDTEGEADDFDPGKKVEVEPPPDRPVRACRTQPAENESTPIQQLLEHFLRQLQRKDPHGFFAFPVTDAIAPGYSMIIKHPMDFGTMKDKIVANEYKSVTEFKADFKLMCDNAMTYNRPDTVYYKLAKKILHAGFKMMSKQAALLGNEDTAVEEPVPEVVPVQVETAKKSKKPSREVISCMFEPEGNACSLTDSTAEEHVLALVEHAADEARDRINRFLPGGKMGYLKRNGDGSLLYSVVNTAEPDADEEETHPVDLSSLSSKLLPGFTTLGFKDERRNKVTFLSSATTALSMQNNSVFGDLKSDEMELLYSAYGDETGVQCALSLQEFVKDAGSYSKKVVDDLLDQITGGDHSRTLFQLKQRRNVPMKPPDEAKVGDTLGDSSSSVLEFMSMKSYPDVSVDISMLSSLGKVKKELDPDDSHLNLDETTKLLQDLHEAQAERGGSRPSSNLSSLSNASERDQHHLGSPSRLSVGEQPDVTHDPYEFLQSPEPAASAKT

[16] = molecular target: CREB-binding protein (Homo sapiens) (UniProt Q92793); experiment: Binding affinity to biotinylated CREBBP (unknown origin) expressed in Escherichia coli at 0.2 to 1 uM by Biolayer Interferometric analysis; details: dose 0.2-1 µM; method in brief: as §1
[17] = molecular target: Chromatin remodeling regulator CECR2 (Homo sapiens) (UniProt Q9BXF3); experiment: Binding affinity to biotinylated CECR2 (unknown origin) expressed in Escherichia coli at 0.2 to 1 uM by Biolayer Interferometric analysis; details: dose 0.2-1 µM; method in brief: as §1
[18] = molecular target: Protein polybromo-1 (Homo sapiens) (UniProt Q86U86); experiment: Binding affinity to biotinylated PB1 bromodomain-5 (unknown origin) expressed in Escherichia coli at 0.2 to 1 uM by Biolayer Interferometric analysis; details: dose 0.2-1 µM; method in brief: as §1
[19] = molecular target: Protein polybromo-1 (Homo sapiens) (UniProt Q86U86); experiment: Binding affinity to biotinylated PB1 bromodomain-2 (unknown origin) expressed in Escherichia coli at 0.2 to 1 uM by Biolayer Interferometric analysis; details: dose 0.2-1 µM; method in brief: as §1
[20] = molecular target: Bromodomain-containing protein 7 (Homo sapiens) (UniProt Q9NPI1); experiment: Binding affinity to biotinylated BRD7 (unknown origin) expressed in Escherichia coli at 0.2 to 1 uM by Biolayer Interferometric analysis; details: dose 0.2-1 µM; method in brief: as §1
[21] = molecular target: Protein polybromo-1 (Homo sapiens) (UniProt Q86U86); experiment: Binding affinity to biotinylated PB1 bromodomain-4 (unknown origin) expressed in Escherichia coli at 0.2 to 1 uM by Biolayer Interferometric analysis; details: dose 0.2-1 µM; method in brief: as §1
[22] = molecular target: Transcription intermediary factor 1-beta (Homo sapiens) (UniProt Q13263); experiment: Binding affinity to biotinylated TRIM28 (unknown origin) expressed in Escherichia coli at 0.2 to 1 uM by Biolayer Interferometric analysis; details: dose 0.2-1 µM; method in brief: as §1
Peregrin (Homo sapiens) = Peregrin (Homo sapiens) (UniProt P55201); experiment: Binding affinity to biotinylated BRPF1 bromodomain-1 (unknown origin) expressed in Escherichia coli at 0.2 to 1 uM by Biolayer Interferometric analysis; details: dose 0.2-1 µM; method in brief: as §1
[23] = molecular target: Histone acetyltransferase KAT2A (Homo sapiens) (UniProt Q92830); experiment: Binding affinity to biotinylated GCN5L2 (unknown origin) expressed in Escherichia coli at 0.2 to 1 uM by Biolayer Interferometric analysis; details: dose 0.2-1 µM; method in brief: as §1
[24] = molecular target: Bromodomain-containing protein 1 (Homo sapiens) (UniProt O95696); experiment: Binding affinity to biotinylated BRD1 (unknown origin) expressed in Escherichia coli at 0.2 to 1 uM by Biolayer Interferometric analysis; details: dose 0.2-1 µM; method in brief: as §1
[25] = molecular target: Bromodomain and WD repeat-containing protein 1 (Homo sapiens) (UniProt Q9NSI6); experiment: Binding affinity to biotinylated WDR9 (unknown origin) expressed in Escherichia coli at 0.2 to 1 uM by Biolayer Interferometric analysis; details: dose 0.2-1 µM; method in brief: as §1
[26] = molecular target: ATPase family AAA domain-containing protein 2B (Homo sapiens) (UniProt Q9ULI0); experiment: Binding affinity to biotinylated KIAA1240 (unknown origin) expressed in Escherichia coli at 0.2 to 1 uM by Biolayer Interferometric analysis; details: dose 0.2-1 µM; method in brief: as §1
[27] = molecular target: Nucleosome-remodeling factor subunit BPTF (Homo sapiens) (UniProt Q12830); experiment: Binding affinity to biotinylated FALZ (unknown origin) expressed in Escherichia coli at 0.2 to 1 uM by Biolayer Interferometric analysis; details: dose 0.2-1 µM; method in brief: as §1
[28] = molecular target: ATPase family AAA domain-containing protein 2 (Homo sapiens) (UniProt Q6PL18); experiment: Binding affinity to biotinylated ATAD2 (unknown origin) expressed in Escherichia coli at 0.2 to 1 uM by Biolayer Interferometric analysis; details: dose 0.2-1 µM; method in brief: as §1
[29] = molecular target: Transcription initiation factor TFIID subunit 1 (Homo sapiens) (UniProt P21675); experiment: Binding affinity to biotinylated TAF1 bromodomain-2 (unknown origin) expressed in Escherichia coli at 0.2 to 1 uM by Biolayer Interferometric analysis; details: dose 0.2-1 µM; method in brief: as §1
Chain of Transcription initiation factor TFIID subunit 1 (Homo sapiens) (P21675 whole entry): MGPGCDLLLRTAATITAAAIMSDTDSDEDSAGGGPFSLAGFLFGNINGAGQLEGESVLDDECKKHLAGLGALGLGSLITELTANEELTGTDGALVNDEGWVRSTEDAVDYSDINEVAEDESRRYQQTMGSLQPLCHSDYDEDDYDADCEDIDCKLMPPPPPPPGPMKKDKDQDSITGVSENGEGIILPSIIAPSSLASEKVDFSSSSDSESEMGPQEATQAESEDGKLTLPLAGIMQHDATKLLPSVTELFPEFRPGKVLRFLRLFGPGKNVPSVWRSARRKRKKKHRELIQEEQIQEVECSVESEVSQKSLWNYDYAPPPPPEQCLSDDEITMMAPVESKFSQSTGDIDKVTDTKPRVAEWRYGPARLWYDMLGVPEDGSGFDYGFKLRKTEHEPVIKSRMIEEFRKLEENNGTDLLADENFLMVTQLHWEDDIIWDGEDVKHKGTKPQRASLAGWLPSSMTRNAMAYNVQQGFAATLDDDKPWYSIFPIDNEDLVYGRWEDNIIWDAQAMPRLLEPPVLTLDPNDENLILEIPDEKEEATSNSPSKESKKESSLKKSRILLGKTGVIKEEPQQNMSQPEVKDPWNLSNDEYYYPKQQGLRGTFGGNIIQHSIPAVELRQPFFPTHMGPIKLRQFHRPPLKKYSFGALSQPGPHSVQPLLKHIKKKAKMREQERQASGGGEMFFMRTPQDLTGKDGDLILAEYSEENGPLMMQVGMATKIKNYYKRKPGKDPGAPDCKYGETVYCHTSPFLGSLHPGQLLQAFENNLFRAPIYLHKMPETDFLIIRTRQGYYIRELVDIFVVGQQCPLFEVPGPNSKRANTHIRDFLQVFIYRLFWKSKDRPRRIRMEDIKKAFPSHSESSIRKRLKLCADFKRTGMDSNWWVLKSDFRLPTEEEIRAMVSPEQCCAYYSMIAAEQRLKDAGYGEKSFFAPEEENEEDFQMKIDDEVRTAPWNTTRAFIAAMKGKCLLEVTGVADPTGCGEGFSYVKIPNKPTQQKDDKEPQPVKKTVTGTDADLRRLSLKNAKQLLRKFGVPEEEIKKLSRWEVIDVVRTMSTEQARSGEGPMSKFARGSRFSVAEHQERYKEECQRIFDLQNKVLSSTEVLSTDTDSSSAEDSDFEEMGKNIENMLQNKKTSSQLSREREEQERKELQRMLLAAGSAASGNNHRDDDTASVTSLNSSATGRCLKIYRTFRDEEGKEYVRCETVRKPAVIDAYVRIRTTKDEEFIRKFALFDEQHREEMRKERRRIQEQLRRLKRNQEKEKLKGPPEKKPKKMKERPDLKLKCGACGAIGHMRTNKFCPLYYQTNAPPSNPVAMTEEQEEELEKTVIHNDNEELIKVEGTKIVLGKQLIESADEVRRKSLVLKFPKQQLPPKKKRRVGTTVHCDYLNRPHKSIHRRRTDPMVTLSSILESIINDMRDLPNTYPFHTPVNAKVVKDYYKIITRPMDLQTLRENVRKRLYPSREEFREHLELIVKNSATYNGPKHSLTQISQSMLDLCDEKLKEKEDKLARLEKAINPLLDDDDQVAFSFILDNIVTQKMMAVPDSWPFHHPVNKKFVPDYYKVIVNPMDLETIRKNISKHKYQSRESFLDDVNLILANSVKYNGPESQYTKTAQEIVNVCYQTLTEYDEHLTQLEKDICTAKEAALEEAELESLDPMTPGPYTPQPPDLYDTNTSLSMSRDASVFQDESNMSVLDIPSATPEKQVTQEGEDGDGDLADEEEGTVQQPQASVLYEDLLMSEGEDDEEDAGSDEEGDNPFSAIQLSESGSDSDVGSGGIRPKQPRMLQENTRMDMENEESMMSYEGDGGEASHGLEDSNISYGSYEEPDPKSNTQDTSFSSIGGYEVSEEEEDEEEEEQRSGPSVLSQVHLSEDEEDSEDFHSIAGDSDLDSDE

[30] = molecular target: Transcription initiation factor TFIID subunit 1 (Homo sapiens) (UniProt P21675); experiment: Binding affinity to biotinylated TAF1 bromodomain-1 (unknown origin) expressed in Escherichia coli at 0.2 to 1 uM by Biolayer Interferometric analysis; details: dose 0.2-1 µM; method in brief: as §1
[31] = molecular target: Protein polybromo-1 (Homo sapiens) (UniProt Q86U86); experiment: Binding affinity to biotinylated PB1 bromodomain-1 (unknown origin) expressed in Escherichia coli at 0.2 to 1 uM by Biolayer Interferometric analysis; details: dose 0.2-1 µM; method in brief: as §1
[32] = molecular target: Transcription initiation factor TFIID subunit 1-like (Homo sapiens) (UniProt Q8IZX4); experiment: Binding affinity to biotinylated TAF1L bromodomain-1 (unknown origin) expressed in Escherichia coli at 0.2 to 1 uM by Biolayer Interferometric analysis; details: dose 0.2-1 µM; method in brief: as §1
[33] = molecular target: Bromodomain-containing protein 3 (Homo sapiens) (UniProt Q15059); experiment: Binding affinity to biotinylated BRD3 bromodomain-2 (unknown origin) expressed in Escherichia coli at 0.2 to 1 uM by Biolayer Interferometric analysis; details: dose 0.2-1 µM; method in brief: as §1
Chain of Bromodomain-containing protein 3 (Homo sapiens) (Q15059 2-726 limits assumed): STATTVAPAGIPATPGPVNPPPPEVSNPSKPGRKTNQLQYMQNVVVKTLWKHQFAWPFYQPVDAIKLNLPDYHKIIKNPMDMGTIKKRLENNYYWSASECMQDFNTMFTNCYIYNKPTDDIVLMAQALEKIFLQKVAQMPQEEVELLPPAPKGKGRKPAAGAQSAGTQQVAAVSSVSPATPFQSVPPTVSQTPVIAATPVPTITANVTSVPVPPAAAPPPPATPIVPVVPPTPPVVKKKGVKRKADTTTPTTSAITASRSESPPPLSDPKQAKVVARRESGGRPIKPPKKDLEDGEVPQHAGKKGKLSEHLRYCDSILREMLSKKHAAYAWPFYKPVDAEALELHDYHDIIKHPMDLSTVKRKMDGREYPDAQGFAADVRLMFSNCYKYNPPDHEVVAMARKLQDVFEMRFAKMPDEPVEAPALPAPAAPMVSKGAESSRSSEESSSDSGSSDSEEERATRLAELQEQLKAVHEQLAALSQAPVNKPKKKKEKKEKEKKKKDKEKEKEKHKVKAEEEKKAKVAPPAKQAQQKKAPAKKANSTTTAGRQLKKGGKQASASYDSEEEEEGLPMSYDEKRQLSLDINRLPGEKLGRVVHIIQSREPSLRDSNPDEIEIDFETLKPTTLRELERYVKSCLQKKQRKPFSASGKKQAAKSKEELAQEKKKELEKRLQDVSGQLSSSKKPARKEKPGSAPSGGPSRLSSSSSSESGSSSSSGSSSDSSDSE

[34] = molecular target: Bromodomain and WD repeat-containing protein 3 (Homo sapiens) (UniProt Q6RI45); experiment: Binding affinity to biotinylated BRWD3 bromodomain-2 (unknown origin) expressed in Escherichia coli at 0.2 to 1 uM by Biolayer Interferometric analysis; details: dose 0.2-1 µM; method in brief: as §1
[35] = molecular target: Histone acetyltransferase p300 (Homo sapiens) (UniProt Q09472); experiment: Binding affinity to biotinylated EP300 (unknown origin) expressed in Escherichia coli at 0.2 to 1 uM by Biolayer Interferometric analysis; details: dose 0.2-1 µM; method in brief: as §1
[36] = molecular target: SWI/SNF-related matrix-associated actin-dependent regulator of chromatin subfamily A member 4 (Homo sapiens, UniProt P51532); experiment: Binding affinity to biotinylated SMARCA4 (unknown origin) expressed in Escherichia coli at 0.2 to 1 uM by Biolayer Interferometric analysis; details: dose 0.2-1 µM; method in brief: as §1
[37] = molecular target: T1, Bromodomain-containing protein 9 (Homo sapiens); experiment: Binding affinity to biotinylated BRD9 (unknown origin) expressed in Escherichia coli at 0.2 to 1 uM by Biolayer Interferometric analysis; details: dose 0.2-1 µM; method in brief: as §1
[38] = molecular target: Bromodomain-containing protein 3 (Homo sapiens) (UniProt Q15059); experiment: Binding affinity to biotinylated BRD3 bromodomain-1 (unknown origin) expressed in Escherichia coli at 0.2 to 1 uM by Biolayer Interferometric analysis; details: dose 0.2-1 µM; method in brief: as §1

Activity [1]: inactive | Activity [2]: inactive | Activity [3]: inactive | Activity [4]: inactive | Activity [5]: inactive | Activity [6]: inactive | Activity [7]: inactive | Activity [8]: inactive | Activity [9]: inactive | Activity [10]: inactive | Activity [11]: inactive | Activity [12]: inactive | Activity [13]: inactive | Activity [14]: inactive | Kb [15]: 0.826 10^6/M | Activity [16]: inactive | Activity [17]: inactive | Activity [18]: inactive | Activity [19]: inactive | Activity [20]: inactive | Activity [21]: inactive | Activity [22]: inactive | Activity (Peregrin (Homo sapiens)): inactive | Activity [23]: inactive | Activity [24]: inactive | Activity [25]: inactive | Activity [26]: inactive | Activity [27]: inactive | Activity [28]: inactive | Activity [29]: inactive | Activity [30]: inactive | Activity [31]: inactive | Activity [32]: inactive | Activity [33]: inactive | Activity [34]: inactive | Activity [35]: inactive | Activity [36]: inactive | Activity [37]: Active | Activity [38]: inactive
SMILES: CCCOc1ccn2c(C(C)=O)cc(-c3ccccc3S(C)(=O)=O)c2c1
